{
  "source": "paper PMC7679043",
  "about": "(Molecular imaging and biology, 2020)",
  "key": {"[1]": {"system": "S1PR1", "conditions": "read-out: IC50, nM S1PR1; binding affinity reported previously; cited from earlier work"}, "[2]": {"system": "S1PR2-5", "conditions": "read-out: IC50, nM S1PR2-5; binding affinity reported previously; cited from earlier work"}, "[3]": {"molecular_target": "S1PR1 (Rattus norvegicus, UniProt P48303)", "sequence (P48303 whole entry)": "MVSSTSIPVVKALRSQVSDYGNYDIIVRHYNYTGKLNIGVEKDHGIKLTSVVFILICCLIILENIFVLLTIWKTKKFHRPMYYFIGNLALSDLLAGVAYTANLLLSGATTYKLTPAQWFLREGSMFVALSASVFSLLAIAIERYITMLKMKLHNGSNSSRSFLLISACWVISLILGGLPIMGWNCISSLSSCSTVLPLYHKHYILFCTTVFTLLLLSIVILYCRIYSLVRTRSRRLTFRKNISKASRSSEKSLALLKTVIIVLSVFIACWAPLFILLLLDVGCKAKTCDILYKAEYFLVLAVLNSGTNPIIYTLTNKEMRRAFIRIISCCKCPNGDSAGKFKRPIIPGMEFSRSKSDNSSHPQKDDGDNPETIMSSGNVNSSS", "type": "in vivo", "conditions": "for Average uptake: 10–60 min post injection; for 2TCM VT: image-derived input function", "outline": "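EAE and sham rats (n=3–4 per group per tracer) were held under 1.5–2% isoflurane/oxygen, centered on T13. After CT, each received a 15–22 MBq i.v. bolus, followed by 60-min dynamic list-mode PET. Lumbar spinal cord and bilateral carotid ROIs on co-registered PET/CT gave %ID/g TACs. Mean 10–60 min uptake and 2TCM VT (carotid image-derived input) were compared by two-tailed t-test (P<0.05).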"}, "[4]": {"test": "HPLC radiometabolite analysis of rat plasma and brain", "type": "in vivo", "conditions": "for level of the lipophilic radiometabolite / level of the polar radiometabolite / percentage of the parent compound: rat plasma", "outline": "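Adult male Sprague Dawley rats were given ~37 MBq tracer i.v. At set times post-injection they were killed by terminal exsanguination under surgical-plane anesthesia. Heparinized left-ventricle blood was spun to plasma, solvent-deproteinated and re-centrifuged. Whole brain was homogenized in cold PBS, then solvent-extracted, deproteinated and centrifuged. Supernatants ran on C18 HPLC with acetonitrile/0.1 M ammonium formate pH 4.5 (70/30) at 0.76 mL/min. Radioactive peaks were expressed as percentages.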"}, "[5]": {"conditions": "rat brain homogenate, 5 min p.i."}, "[6]": {"conditions": "rat brain homogenate, 15 min p.i."}, "[7]": {"conditions": "rat brain homogenate, 40 min p.i."}, "[8]": {"conditions": "rat brain homogenate, 60 min p.i."}},
  "note": "Entries after “also recorded” stand apart in the source; their conditions may differ. Where two headings read alike, the source gives them in different places.",
  "data": [
    {"compound": "OCCOCc1ccc(-c2noc(-c3ccc(OCCF)c(C(F)(F)F)c3)n2)cc1", "note": "[TZ4877]", "values": [
      {"measurement": "IC50", "setting": "[1]", "result": "14.01 ± 0.04", "unit": "nM"},
      {"measurement": "IC50", "setting": "[2]", "result": "> 1000", "unit": "nM"}
    ]},
    {"compound": "OCCOCc1ccc(-c2noc(-c3ccc(OCC[18F])c(C(F)(F)F)c3)n2)cc1", "note": "[TZ4877]", "values": [
      {"measurement": "Average uptake", "setting": "[3]; EAE rat lumbar spinal cord", "result": "1.42 ± 0.14", "unit": "%ID/g"},
      {"measurement": "2TCM VT", "setting": "[3]; EAE rat lumbar spinal cord", "result": "2.18 ± 0.20", "unit": "mL/cc"},
      {"measurement": "2TCM VT Increase, %", "setting": "[3]; EAE vs sham", "result": 21.11, "unit": "%"},
      {"measurement": "Average uptake Increase, %", "setting": "[3]; EAE vs sham rat lumbar spinal cord, listed as 18F-TZ4877", "result": 29.09, "unit": "%"},
      {"measurement": "bone uptake/defluorination", "setting": "[3]; PET images without CT co-registration, rat", "result": "no obvious bone uptake/defluorination"},
      {"measurement": "initial tracer uptake at 20 min", "setting": "[3]; rat spinal cord, 20 min", "result": "~ 1.5 %ID/g"},
      {"measurement": "tracer uptake / retention at 60 min", "setting": "[3]; rat spinal cord, 60 min", "result": "> 1.0", "unit": "%ID/g"},
      {"measurement": "Average uptake", "setting": "[3]; sham rat lumbar spinal cord, listed as 18F-TZ4877", "result": "1.10 ± 0.06", "unit": "%ID/g"},
      {"measurement": "2TCM VT", "setting": "[3]; sham rat lumbar spinal cord", "result": "1.80 ± 0.20", "unit": "mL/cc"},
      {"measurement": "hydrophilic radiometabolite", "setting": "[4]; [5]", "result": 6, "unit": "%"},
      {"measurement": "parent tracer percentage", "setting": "[4]; [5]", "result": 78, "unit": "%"},
      {"measurement": "hydrophilic radiometabolite", "setting": "[4]; [6]", "result": 2, "unit": "%"},
      {"measurement": "parent tracer percentage", "setting": "[4]; [6]", "result": 89, "unit": "%"},
      {"measurement": "hydrophilic radiometabolite", "setting": "[4]; [7]", "result": 10, "unit": "%"},
      {"measurement": "parent tracer percentage", "setting": "[4]; [7]", "result": 65, "unit": "%"},
      {"measurement": "hydrophilic radiometabolite", "setting": "[4]; [8]", "result": 14, "unit": "%"},
      {"measurement": "parent tracer percentage", "setting": "[4]; [8]", "result": 68, "unit": "%"},
      {"measurement": "lipophilic radiometabolite in brain", "setting": "[4]; rat brain homogenate, listed as 18F-TZ4877", "result": "No lipophilic radioactive peak was detected; also recorded: not detected"},
      {"measurement": "level of the lipophilic radiometabolite", "setting": "[4]; 5 min p.i.", "result": 14, "unit": "%"},
      {"measurement": "level of the polar radiometabolite", "setting": "[4]; 5 min p.i.", "result": 7, "unit": "%"},
      {"measurement": "percentage of the parent compound", "setting": "[4]; 5 min p.i.", "result": 75, "unit": "%"},
      {"measurement": "level of the lipophilic radiometabolite", "setting": "[4]; 15 min p.i.", "result": 21, "unit": "%"},
      {"measurement": "level of the polar radiometabolite", "setting": "[4]; 15 min p.i.", "result": 6, "unit": "%"},
      {"measurement": "percentage of the parent compound", "setting": "[4]; 15 min p.i.", "result": 68, "unit": "%"},
      {"measurement": "level of the lipophilic radiometabolite", "setting": "[4]; 40 min p.i.", "result": 26, "unit": "%"},
      {"measurement": "level of the polar radiometabolite", "setting": "[4]; 40 min p.i.", "result": 5, "unit": "%"},
      {"measurement": "percentage of the parent compound", "setting": "[4]; 40 min p.i.", "result": 66, "unit": "%"},
      {"measurement": "level of the lipophilic radiometabolite", "setting": "[4]; 60 min p.i.", "result": 41, "unit": "%"},
      {"measurement": "level of the polar radiometabolite", "setting": "[4]; 60 min p.i.", "result": 5, "unit": "%"},
      {"measurement": "percentage of the parent compound", "setting": "[4]; 60 min p.i.", "result": 51, "unit": "%"}
    ]}
  ]
}
